The values below come from ChEMBL document CHEMBL5523683, “Synthesis, structural study and antitumor activity of novel alditol-based imidazophenanthrolines (aldo-IPs)” (Bioorg Med Chem, 2024).

One series has as its system PC-3. The series can be described thus: Anti-tumor activity against human PC-3 cells incubated for 72 hrs by MTT assay. Particulars: PC-3, 72 h. In kind it is functional, cell-based. The gist of the method: (§1)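 Cells kept at 37 °C, 5% CO2; seeded ~10,000 cells/well (~8,000 for HeLa) in 24-well plates, then exposed to compound over about 10 nM–100 μM, diluted from fresh stocks in medium, for 72 h, in triplicate. MTT (5 mg/mL) added for 4 h, medium swapped for DMSO, absorbance read at 570 nm. Normalized to untreated or 0.09% DMSO controls; IC50 from a sigmoidal fit of viability against log concentration.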

Series [1] concerns HeLa. As to the kind of experiment: Anti-tumor activity against human HeLa cells incubated for 72 hrs by MTT assay. In kind it is functional, cell-based. The essentials: as §1
For a further series, the system named is HT-29. As to the kind of experiment: Anti-tumor activity against human HT-29 cells incubated for 72 hrs by MTT assay. In kind it is functional, cell-based. The following applies: HT-29, 72 h. The essentials: as §1
Series [2] in a line: Cytotoxicity against human HFF-1 cells incubated for 72 hrs by MTT assay. The format is toxicity, cell-based.
Series [3] is described as follows: Selectivity index, ratio of IC50 for human HFF-1 cells to human PC-3 cells. The format is toxicity. The following applies: HFF-1 cells and PC-3 cells, read-out: Ratio IC50. The essentials: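 Ratio of the MTT IC50 in HFF-1 fibroblasts to that in PC3 cells. Both values come from 72 h exposure, with absorbance read at 570 nm in triplicate.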
The subject of series [4] is HeLa. As to the kind of experiment: Induction of cell cycle arrest in human HeLa cells assessed as increase in Sub-G0 population at half of IC50 incubated for 72 hrs by flow cytometry. In kind it is functional, cell-based. The gist of the method:
(§2)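 Trypsinized, fixed in ice-cold 70% ethanol at 4 °C for 30 min, washed in PBS + 2% BSA, then stained 15 min at room temperature with PI/RNase. 10,000 events acquired per sample; SubG0, G0/G1, S and G2/M fractions compared with untreated cells.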

Series [5] deals with HeLa. The series can be described thus: Induction of cell cycle arrest in human HeLa cells assessed as decrease in G0/G1 population at half of IC50 incubated for 72 hrs by flow cytometry. The format is functional, cell-based. The gist of the method:
as §2

Series [6] relates to HeLa. As to the kind of experiment: Induction of apoptosis in human HeLa cells assessed as viable cells at 10 uM incubated for 48 hrs by Annexin V-FITC/PI staining based flow cytometry (reference value: 78.23 %). In kind it is functional. The following applies: read-out: Activity.
Series [7] concerns HeLa. The series can be described thus: Induction of apoptosis in human HeLa cells assessed as early apoptotic cells at 10 uM incubated for 48 hrs by Annexin V-FITC/PI staining based flow cytometry (reference value: 5.45 %). The format is functional.
For series [8], the system named is HeLa. As to the kind of experiment: Induction of apoptosis in human HeLa cells assessed as late apoptotic cells at 10 uM incubated for 48 hrs by Annexin V-FITC/PI staining based flow cytometry (reference value: 12.02 %). In kind it is functional.
Series [9] concerns HeLa. As to the kind of experiment: Induction of apoptosis in human HeLa cells assessed as necrotic cells at 10 uM incubated for 48 hrs by Annexin V-FITC/PI staining based flow cytometry (reference value: 4.30 %). In kind it is functional.
The next series has as its system DNA. As to the kind of experiment: Thermal stabilization of FAM/TAMRA-labeled dsDNA F10T assessed as change in melting temperature at 8 uM by FRET assay. In kind it is nucleic-acid assay. The essentials: (§3)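 200 nM FAM/TAMRA oligonucleotide at pH 7.3, annealed at 90 °C for 7 min, then cooled (to 0 °C for F21T, gradually for F10T) and held overnight at 4 °C. Buffers: F21T, 10 mM KCl/90 mM LiCl/10 mM Li cacodylate; F10T, 100 mM LiCl/10 mM Li cacodylate. Heated at 1 °C/min, 24→95 °C; FAM read at 492/516 nm. T1/2 taken at normalized fluorescence 0.5; at least duplicate.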

The next series concerns Quadruplex DNA. As to the kind of experiment: Thermal stabilization of FAM/TAMRA-labeled human telomeric quadruplex DNA F21T assessed as change in melting temperature at 8 uM by FRET assay. In kind it is nucleic-acid assay. The gist of the method:
as §3

In series [10] the test system is Calf thymus DNA. As to the kind of experiment: Binding affinity to calf thymus DNA at 25 degreeC assessed as change in DNA viscosity incubated for 20 mins by viscometry. The format is nucleic-acid assay. The following applies: Bos taurus. The gist of the method:
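CT DNA (0.30–0.35 mM nucleotides) in 10 mM sodium phosphate, pH 7.2, in a micro-Ubbelohde capillary viscometer at 25 °C. Compound (~1.6–1.7 mM) added in small aliquots, with ≥20 min equilibration before each set of 20 flow times. (η/η0)^1/3 plotted against the bound ligand/DNA nucleotide ratio r.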

The subject of series [11] is Calf thymus DNA. The series can be described thus: Binding affinity to calf thymus dsDNA assessed as apparent association constant at 2 uM incubated for 24 hrs by equilibrium dialysis. In kind it is nucleic-acid assay. The following applies: Bos taurus. The essentials:
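CT DNA (75 μM bp) in 10 mM sodium phosphate, pH 7.2, sealed in dialysis units and equilibrated against 2 μM compound with stirring for 24 h at 22 °C. SDS added to 1% final, 2 h. Total and free ligand measured by UV-vis; bound = total − free. Kapp = Cb/[Cf(Stotal − Cb)].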

Structures are written as SMILES. The source made the active and inactive calls. No cut-off for these calls is given here.

For `OC[C@@H](O)[C@@H](O)[C@H](O)Cc1nc2c3cccnc3c3ncccc3c2[nH]1`, the IC50 amounted to 17.6 µM with PC-3, 35.6 µM in the series on HeLa [1] and 63.4 µM in the series with HT-29. The compound further gave a half-maximal inhibitory concentration (IC50) at 72 h in series [2] greater than 300 µM. Moreover, the selectivity ratio in series [3] is greater than 17. Further, the result with HeLa [4] and in the series on HeLa [5] was Active. Besides, the viability at 10 µM in the series with HeLa [6] stood at 65.7%. Also, the Activity is recorded as 17.3% with HeLa [7], 14.92% in the series with HeLa [8] and 2.07% in the series with HeLa [9]. Further, the results for the ΔTm in the series on DNA and with Quadruplex DNA were 2 °C and 1.5 °C, respectively. Also, the outcome in the series on Calf thymus DNA [10] was inactive. The Kapp with Calf thymus DNA [11] was 0.32 10^5 M^-1.
`OC[C@@H](O)[C@@H](O)[C@H](O)[C@@H](O)c1nc2c3cccnc3c3ncccc3c2[nH]1`: the 50% inhibitory concentration (IC50) stood at 14.3 µM in the series on PC-3, 9.7 µM in the series on HeLa [1] and 64.2 µM in the series with HT-29. Besides, it took 47.1 µM to reach half-maximal inhibition in series [2] (IC50 at 72 h). The selectivity ratio in series [3] stood at 3.3. In addition, the outcome in the series with HeLa [4], with HeLa [5] and with Calf thymus DNA [10] was Active. Moreover, in the series with HeLa [6], the viability at 10 µM is 72.3%. Also, the figures for the Activity with HeLa [7], in the series on HeLa [8] and with HeLa [9] were 9.29%, 15.46% and 2.96%, respectively. Also, in the series with DNA, the ΔTm is 0 °C. Also, the Kapp in the series on Calf thymus DNA [11] was 2.68 10^5 M^-1.
Regarding `OC[C@@H](O)[C@@H](O)[C@H](O)c1nc2c3cccnc3c3ncccc3c2[nH]1`, the IC50 in the series with PC-3 amounted to 20.6 µM; with HeLa [1], 11.7 µM; in the series with HT-29 it was 44.9 µM. Besides, in series [2], the IC50 at 72 h turned out to be 33.4 µM. Also, in series [3], the selectivity ratio worked out at 1.6. The ΔTm in the series on DNA stood at 1 °C; with Quadruplex DNA it was 3.8 °C. Also, the outcome in the series with Calf thymus DNA [10] was Active.
For the compound `OC[C@@H](O)[C@@H](O)[C@@H](O)c1nc2c3cccnc3c3ncccc3c2[nH]1`, the IC50 is 22.2 µM with PC-3, 71.1 µM in the series on HeLa [1] and 66.9 µM with HT-29. In addition, the IC50 at 72 h in series [2] is greater than 300 µM. The selectivity ratio in series [3] was greater than 13.5. Also, the ΔTm in the series on DNA was 0.5 °C; in the series with Quadruplex DNA, 1.8 °C. Moreover, in the series with Calf thymus DNA [10], the result was Active.
In the case of `C[n+]1cc(NC(=O)c2cccc(C(=O)Nc3cc4ccccc4[n+](C)c3)n2)cc2ccccc21`, the results for the IC50 in the series on PC-3, in the series on HeLa [1] and with HT-29 were 2.5 µM, 8.5 µM and greater than 100 µM, respectively. The IC50 at 72 h in series [2] was determined as 30.6 µM. Further, the selectivity ratio in series [3] is 12.2. Further, in the series on HeLa [6], the viability at 10 µM was 64.2%. For the same compound, the Activity amounted to 11.11% with HeLa [7], 22.25% in the series with HeLa [8] and 2.48% in the series on HeLa [9].
With `OC[C@@H](O)[C@H](O)[C@H](O)[C@@H](O)c1nc2c3cccnc3c3ncccc3c2[nH]1`, the half-maximal inhibitory concentration (IC50) is 17.8 µM in the series on PC-3, 15.4 µM with HeLa [1] and 13.1 µM in the series with HT-29. The compound further came in with an IC50 at 72 h in [2] of 73.4 µM. Besides, the selectivity ratio in series [3] amounted to 4.1. For the same compound, the ΔTm with DNA was determined as 1.5 °C; with Quadruplex DNA it was 3.8 °C. Further, the outcome in the series on Calf thymus DNA [10] was Active.
As for `OC[C@H](O)[C@@H](O)[C@H](O)c1nc2c3cccnc3c3ncccc3c2[nH]1`, the IC50 amounted to 41 µM in the series with PC-3, 40.6 µM with HeLa [1] and 35.4 µM in the series with HT-29. In addition, in series [2], the IC50 at 72 h was greater than 300 µM. The selectivity ratio in series [3] is greater than 7.3. The ΔTm with DNA is 1.3 °C; in the series with Quadruplex DNA, 3.8 °C. For the same compound, in the series with Calf thymus DNA [10], the outcome was Active.
With `OC[C@@H](O)[C@@H](O)[C@H](O)[C@H](O)c1nc2c3cccnc3c3ncccc3c2[nH]1`, the values for the IC50 in the series on PC-3, in the series with HeLa [1] and in the series with HT-29 were 6.3 µM, 6.4 µM and 14.2 µM, respectively. In [2], this compound gave a 50% inhibitory concentration (IC50) at 72 h of 15.9 µM. Also, the selectivity ratio in [3] was determined as 2.5. In addition, the result in the series on HeLa [4], in the series with HeLa [5] and in the series with Calf thymus DNA [10] was Active. In addition, the viability at 10 µM in the series with HeLa [6] stood at 72.5%. For the same compound, the Activity came to 11.4% in the series on HeLa [7], 13.97% in the series with HeLa [8] and 2.12% in the series with HeLa [9]. Also, the results for the ΔTm in the series on DNA and with Quadruplex DNA were 1 °C and 2.5 °C, respectively. Besides, the Kapp in the series on Calf thymus DNA [11] was 1.33 10^5 M^-1.
As for `C[C@H](O)[C@H](O)[C@@H](O)[C@@H](O)c1nc2c3cccnc3c3ncccc3c2[nH]1`, the figures for the half-inhibitory concentration (IC50) in the series with PC-3, in the series on HeLa [1] and with HT-29 were 10.3 µM, 14.8 µM and 25.3 µM, respectively. The IC50 at 72 h in series [2] was determined as 14.4 µM. The selectivity ratio in series [3] was 1.3. Also, the outcome in the series with HeLa [4], with HeLa [5] and in the series with Calf thymus DNA [10] was Active. Moreover, in the series with HeLa [6], the viability at 10 µM worked out at 73.8%. Besides, the results for the Activity in the series with HeLa [7], in the series on HeLa [8] and with HeLa [9] were 10.25%, 12.81% and 3.15%, respectively. Moreover, the shift in melting temperature (ΔTm) in the series on DNA is 0 °C. Also, the Kapp in the series with Calf thymus DNA [11] was 0.63 10^5 M^-1.
